The list is not random: actives were taken first. Their share in the collection is about 2.7%.
PP1 inh – PP1-alpha phosphatase inhibitors, primary screen, counter-screen for PP5 inhibitor project, biochemical, fluorescence, OMFP substrate, single point | Serine/threonine-protein phosphatase PP1-alpha catalytic subunit (Homo sapiens), P62136 | purified PP1alpha | inhibition, % at 6.7 µM | hit rate 0.9% among 320,000 | AID 2235, 2010;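 active means inhibition above the mean inhibition of all tested compounds plus 3 SD, computed separately for each screening campaign, cut at about 15% in these data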
Target sequence (P62136 whole entry, looked up): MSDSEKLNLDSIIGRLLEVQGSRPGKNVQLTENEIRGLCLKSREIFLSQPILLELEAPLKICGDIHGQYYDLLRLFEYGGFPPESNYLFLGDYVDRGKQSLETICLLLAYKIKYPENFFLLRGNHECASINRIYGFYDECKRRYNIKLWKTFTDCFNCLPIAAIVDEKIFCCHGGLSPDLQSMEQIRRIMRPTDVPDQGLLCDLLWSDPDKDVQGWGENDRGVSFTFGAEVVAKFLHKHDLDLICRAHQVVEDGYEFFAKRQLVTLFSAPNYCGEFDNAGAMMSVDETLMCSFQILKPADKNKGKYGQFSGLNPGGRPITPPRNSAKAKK
NadD inh – inhibitors of S. aureus NadD, primary screen, biochemical, colorimetric, uHTS. Nicotinate-nucleotide adenylyltransferase NadD (Staphylococcus aureus N315). purified NadD enzyme, colorimetric absorbance read-out. AID 602399, 2012. hit rate 0.78% among 360,000. inhibition, % at 20 µM; in the data active means inhibition above about 26%
Rpn11 inh – Rpn11 (PSMD14) deubiquitinase inhibitors, primary screen, biochemical, fluorescence polarization, uHTS. 26S proteasome non-ATPase regulatory subunit 14 (Homo sapiens), O00487. human 26S proteasome, Ub4-pepOG fluorescence polarization; 20S core pre-blocked with epoxomicin. inhibition, % at 20 µM. hit rate 0.59% among 360,000;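 active means inhibition at 20 µM, scaled to each plate's controls, above about 33%, limit read from the data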
HNF4A DNA FP – change in binding of human HNF4A to DNA, primary screen, biochemical, fluorescence polarization, FITC-DNA; activity change, % at 10 µM; AID 1224865, 2016; Hepatocyte nuclear factor 4-alpha (Homo sapiens), P41235; 1 h; hit rate 0.3% among 360,000; in the data active means activity change above about 30%, passing the limit was not always enough
TPT1 inh – Candida albicans TPT1 enzyme inhibitors, primary screen, biochemical, fluorescence polarization. recombinant caTPT1, FP RNA substrate dephosphorylation. inhibition, % at 5 µM. hit rate 0.81% among 300,000;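 active means inhibition above the mean of all tested compounds plus 3 SD, set per screening campaign, cut at about 24% in these data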
CSN deneddyl inh – inhibitors of CSN-mediated cullin deneddylation, primary screen, biochemical, fluorescence polarization, uHTS. inhibition, % at 12.5 µM. Purified CSN, SCF-Nedd8-OG deneddylation. hit rate 0.38% among 360,000;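 active means pattern-corrected inhibition above about 35%, with an unprinted fluorescence ratio check between 0.5 and 1.5, limit read from the data, passing the limit was not always enough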
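Schedule: reaction 90 min, room temperature / Assay system: HEK293T-derived human Csn5 enzyme / Input: Csn5 at 0.24 nM final / Measure: inhibition of Csn5 cleavage, % / Control set: substrate-only high control, full reaction low control / Technique: fluorescence polarization of the substrate / Buffer or medium: Tris/NaCl/DTT buffer, pH 7.5 / Reagent: SCFSkp2-Nedd8OG substrate at 10 nM final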
PP1 confirm – PP1 phosphatase inhibitors, confirmation, biochemical, fluorescence, OMFP substrate, triplicate; inhibition, % at 6.7 µM; purified PP1alpha; hit rate 52% among 1,900; AID 2358, 2010; shares compounds with PP1 inh;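 active means mean PP1 inhibition above a set limit taken from the earlier primary screen, cut at about 15% in these data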
PP5 inh counter – PP5 phosphatase inhibition by PP1 hits, confirmation, counter-screen for PP1 inhibitor project, biochemical, fluorescence, triplicate; shares compounds with PP1 inh; purified PP5c, OMFP fluorescence; inhibition, % at 6.7 µM; hit rate 4% among 1,900;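 active means mean PP5 inhibition over triplicate wells above about 9.5% taken from the earlier PP1 screen, limit read from the data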
Rpn11 inh conf – Rpn11 (PSMD14) deubiquitinase inhibitors, confirmation, biochemical, fluorescence polarization, single concentration; AID 602318, 2012; inhibition, % at 20 µM; shares compounds with Rpn11 inh; purified human 26S proteasome, Ub4-pepOG fluorescence polarization; proteasome pretreated with epoxomicin; hit rate 29% among 1,900
MMP-2 counter-1 – MMP-2 enzyme inhibition, confirmation, counter-screen for RPN11 inhibitor project, biochemical, fluorescence, single concentration | shares compounds with Rpn11 inh | recombinant MMP-2, FRET peptide cleavage fluorescence | inhibition, % at 20 µM | hit rate 4% among 1,900;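 further: human MMP-2 activated beforehand with APMA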
Thrombin inh – bovine thrombin protease inhibition, confirmation, counter-screen for Rpn11 inhibitor project, biochemical, fluorescence polarization, single concentration | shares compounds with Rpn11 inh | bovine thrombin cleavage of Ub4-pepOG | inhibition, % at 20 µM | hit rate 13% among 1,900 | AID 602333, 2012;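 active means mean inhibition at least 40% at 20 µM, or signal 3 deviations below plate average, so some actives read negative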
NadD conf – inhibitors of S. aureus NadD, confirmation, biochemical, colorimetric, single concentration. shares compounds with NadD inh. purified S. aureus NadD, colorimetric enzyme assay. inhibition, % at 20 µM. hit rate 13% among 2,000. AID 624309, 2012; in the data active means inhibition mostly above about 42%, no sharp cut-off; inactive means mostly below about 42%
CSN5 deneddyl – Csn5 deneddylation inhibitors, confirmation, biochemical, fluorescence polarization, single concentration, SCF-Nedd8OG substrate. shares compounds with CSN deneddyl inh. Csn5 deneddylation of SCF-Nedd8OG, 90 min. hit rate 62% among 540. inhibition, % at 16.6 µM; in the data active means inhibition above about 50%
MMP-2 counter-2 – MMP-2 protease inhibition counter-screen, confirmation, counter-screen for CSN deneddylation inhibitor project, biochemical, fluorescence, single concentration | hit rate 33% among 540 | recombinant MMP-2, FRET substrate fluorescence, 60 min | inhibition, % at 16.6 µM | shares compounds with CSN deneddyl inh;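 active means corrected plate-normalized z-score of 5 or more, or -5 or less, or inhibition of 15% or more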
Thrombin counter – thrombin (bovine) inhibition, counter-screen for CSN hits; shares compounds with CSN deneddyl inh; bovine thrombin cleavage of Ub4-pepOG, fluorescence polarization; inhibition, % at 16.6 µM; hit rate 49% among 540; AID 720656;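 active means inhibition at or above a set limit, with a fluorescence interference ratio between 0.5 and a set maximum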
Numbers stand for hits; i = inactive; nt = no result shown; + = active, no number. Unless noted, no stated cut-off is given here; in the data, active means inhibition above about 40%; inactive means the rest.

SMILES	PP1 inh	NadD inh	Rpn11 inh	HNF4A DNA FP	TPT1 inh	CSN deneddyl inh	PP1 confirm	PP5 inh counter	CSN5 deneddyl	MMP-2 counter-2	Thrombin counter	others
CCc1cc(=O)oc2cc(C)c(CN3CCCC3)c(O)c12	22.3	i	i	i	i	37.1	i	i	89.4	i	i
CCN(CC(=O)Nc1ccc(S(=O)(=O)N2CCCC2)cc1)CC(=O)Nc1ccccc1C(F)(F)F	nt	i	i	i	nt	i	nt	nt	nt	nt	nt
Cc1cc(-c2csc(NC(=O)c3ccc(=O)[nH]c3)n2)c(C)n1Cc1ccco1	44.7	67.1	i	i	i	39.6	33.6	i	98.4	i	i
O=CC(O)C1OC(=O)C(O)C1O (centres undefined)	nt	i	i	i	nt	i	nt	nt	nt	nt	nt
S=c1[nH]nc(-c2cc(-c3ccccc3)n[nH]2)n1/N=C/c1ccc(Br)s1	28.0	43.2	+	i	i	35.8	33.4	i	82.1	20.5	i	Rpn11 inh conf=91.4;MMP-2 counter-1=i;Thrombin inh=48.8;NadD conf=i
O=c1n2c(c(O)n1C1CCCCC1)C(c1ccccc1)=Nc1ccccc1C2	nt	i	i	i	nt	i	nt	nt	nt	nt	nt
CC1(C)OC2CC3C4CC(F)C5=CC(=O)C=CC5(C)C4(F)C(O)CC3(C)C2(C(=O)CO)O1 (centres undefined)	i	i	i	i	i	i	nt	nt	nt	nt	nt
Cc1nnc(SCC(=O)N2CC(=O)Nc3ccccc32)n1C	i	i	i	i	i	i	nt	nt	nt	nt	nt
Cc1noc(NS(=O)(=O)c2ccc(NC(=O)C(Cl)(Cl)Cl)cc2)c1C	i	i	i	i	i	i	nt	nt	nt	nt	nt
COC(=O)c1ccc2c(c1)C(C)(C)C(/C=C/c1ccccc1O)=[N+]2C	18.9	i	nt	37.1	i	43.8	i	i	68.1	i	29.6
O=C(CSc1n[nH]c(=O)[nH]c1=O)Nc1ccc2c(c1)C(=O)c1ccccc1C2=O	21.1	53.9	i	i	i	48.0	30.8	i	nt	69.2	i
